Test [1] has as its system Panel (Carcinoma cell lines). Nature of the test: ip score (intraperitoneal implants) measured as in vivo hollow fiber assay in minimum of 12 human cancer cell lines. It is filed as functional.
Test [2] relates to Panel (Carcinoma cell lines). Nature of the test: sc score: subcutaneous implants. measured as in vivo hollow fiber assay in minimum of 12 human cancer cell lines. It counts as functional.
Test [3] can be described thus: Half-lethal concentration against COLO,HCC2998,HCT116,SK-MEL-2 cell lines. It counts as functional, Homo sapiens. The method in brief:
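NCI in vitro human tumor cell line screen. After a 24 h drug-free incubation, compounds were added at five 10-fold dilutions, with a maximum of 10^-4 M (test range 10^-4 to 10^-8 M). Cells were exposed for 2 days. Growth was read from the change in protein-stain optical density, and the half-lethal concentration (LC50) was derived for each cell line.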

A further test has as its system Cancer cell lines. The experiment in a line: Cell kill activity against cancer cell lines; No. It is filed as functional, cell-based. Conditions: Homo sapiens.

As to `CC(=O)N[C@@H]1[C@H](OCc2ccccc2)O[C@@H](CO)[C@@H](O)[C@@H]1OC(C)C(=O)N[C@@H](C)C(=O)N[C@H](CCC(=O)NCCCCNc1c2ccccc2nc2cccc([N+](=O)[O-])c12)C(N)=O` (stereo partly specified), the Ip score in test [1] is recorded as 4. The compound also came in with a Subcut score in test [2] of 12. In test [3], the “MID log LC50” value is -5.49 M.

For `CC(=O)N[C@@H]1[C@H](OCc2ccccc2)O[C@@H](COC(=O)CCCCCNc2ccc([N+](=O)[O-])c3nc4ccc(O)cc4c(O)c23)[C@@H](O)[C@@H]1OC(C)C(=O)N[C@@H](C)C(=O)N[C@H](CCC(N)=O)C(=O)OCc1ccccc1` (stereo partly specified), the “MID log LC50” value in test [3] was -4.23 M.

For the compound `CC(=O)N[C@@H]1[C@H](OCc2ccccc2)O[C@@H](CO)[C@@H](O)[C@@H]1OC(C)C(=O)N[C@H](C(=O)N[C@H](CCC(=O)NCCCCNc1c2ccccc2nc2cccc([N+](=O)[O-])c12)C(N)=O)C(C)C` (stereo partly specified), the Ip score in test [1] worked out at 32. The compound further registered a Subcut score in test [2] of 2. Also, in test [3], the “MID log LC50” value is recorded as -4.17 M.

In test [1], `CC(=O)N[C@@H]1[C@H](OCc2ccccc2)O[C@@H](CO)[C@@H](O)[C@@H]1OCC(=O)N[C@@H](C)C(=O)N[C@H](CCC(=O)NCCCCNc1c2ccccc2nc2cccc([N+](=O)[O-])c12)C(N)=O` came in with an Ip score of 4. The Subcut score in test [2] was found to be 2. For the same compound, in test [3], the “MID log LC50” value is -4.26 M.

Take `CC(=O)N[C@@H]1[C@H](OCc2ccccc2)O[C@@H](CO)[C@@H](O)[C@@H]1OCC(=O)N[C@@H](C)C(=O)N[C@H](CCC(=O)NCCCCCNc1c2ccccc2nc2cccc([N+](=O)[O-])c12)C(N)=O`: the Ip score in test [1] stood at 16. Moreover, the Subcut score in test [2] was 8. Besides, the “MID log LC50” value in test [3] is -5.82 M.

Take `COC(=O)[C@@H](CCC(N)=O)NC(=O)[C@@H](NC(=O)C(C)O[C@H]1[C@H](O)[C@H](COC(=O)CCCCCCCCCCNC(=O)c2ccc([N+](=O)[O-])c3c(O)c4ccccc4nc23)O[C@@H](OCc2ccccc2)[C@H]1NC(C)=O)C(C)C` (stereo partly specified): the “MID log LC50” value in test [3] was -4.25 M.

In the case of `CC(=O)N[C@@H]1[C@H](OCc2ccccc2)O[C@@H](CO)[C@@H](O)[C@@H]1OCC(=O)N[C@@H](C)C(=O)N[C@H](CCC(=O)NCCCNc1c2ccccc2nc2cccc([N+](=O)[O-])c12)C(N)=O`, the Ip score in test [1] is 2. Further, the cell kill activity entry in the test with Cancer cell lines was “No cell kill activity”. The compound also returned a Subcut score in test [2] of 2. Moreover, the “MID log LC50” value in test [3] is -4.97 M.

With `CC(=O)N[C@@H]1[C@H](OCc2ccccc2)O[C@@H](COC(=O)CCNc2c3ccccc3nc3cccc([N+](=O)[O-])c23)[C@@H](O)[C@@H]1OC(C)C(=O)N[C@@H](C)C(=O)N[C@H](CCC(N)=O)C(=O)OCc1ccccc1` (stereo partly specified), the “MID log LC50” value in test [3] is on record as -4.42 M.

`CC(=O)N[C@@H]1[C@H](OCc2ccccc2)O[C@@H](CO)[C@@H](O)[C@@H]1OC(C)C(=O)N[C@@H](C)C(=O)N[C@H](CCC(=O)NCCNCCNc1c2ccccc2nc2cccc([N+](=O)[O-])c12)C(N)=O` (stereo partly specified) came in with an Ip score in test [1] of 2. Also, the cell kill activity result in the test on Cancer cell lines was “No cell kill activity”. The Subcut score in test [2] amounted to 4. Moreover, the “MID log LC50” value in test [3] was -4.56 M.

With `CC(=O)N[C@@H]1[C@H](OCc2ccccc2)O[C@@H](CO)[C@@H](O)[C@@H]1OCC(=O)N1CCC[C@H]1C(=O)N[C@H](CCC(=O)NCCCCCNc1c2ccccc2nc2cccc([N+](=O)[O-])c12)C(N)=O`, the Ip score in test [1] was found to be 14. In addition, in test [2], the Subcut score is 0. Also, the “MID log LC50” value in test [3] is -5.51 M.

Source of the values: ChEMBL document CHEMBL1134656, “Synthesis and antitumor activity of conjugates of muramyldipeptide, normuramyldipeptide, and desmuramylpeptides with acridine/acridone derivatives” (2001).
